Test results from PMC5700443 (Journal of Cachexia, Sarcopenia and Muscle, 2017).

How the values were obtained:
[1] = system: MuRF1 mRNA expression in C2C12 myotubes; experiment: MuRF1 mRNA expression in dexamethasone-treated myotubes; type: cell-based, Murine; details: DEX 10 μmol/L, 24 h
How it was run: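 Differentiated C2C12 myotubes (2% horse serum) were pre-treated for 2 h with test compound (0.1–10 μmol/L, DMSO) or DMSO alone before dexamethasone. Total RNA was reverse-transcribed with random hexamers. Quantitative RT-PCR used a LightCycler with FRET detection. MuRF1 was normalised to hypoxanthine phosphoribosyltransferase mRNA (60°C annealing). Mean ± SEM; one-way ANOVA, Bonferroni.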

[2] = system: diaphragm muscle of MCT-treated C57BL/6 mice; experiment: In vitro contractile function of diaphragm muscle bundles from treated mice; type: in vivo; details: MCT 600 mg/kg weekly, 6 weeks, vs sham
How it was run: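 C57BL/6 mice (8 weeks) got MCT or saline s.c.; compound was given at 0.1% w/w in chow from 1 week before MCT. Diaphragm bundles at optimal length in buffer pH ~7.4 (95% O2–5% CO2, ~22°C) were equilibrated 15 min, then force–frequency tested (1–300 Hz) plus isotonic loads. Specific force N/cm2 (density 1.06), velocity Lo/s, power = velocity × force; n = 16/group.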

[3] = system: C57BL/6 mice with MCT-induced cardiac cachexia; type: in vivo; details: MCT 600 mg/kg weekly, 6 weeks

SMILES | increase in MuRF1 mRNA expression relative to untreated cells [1] | effect on isometric forces [2] | reduction of peak power [2] | reduction of peak shortening velocity [2] | body weight loss ([3]; normal chow (sham gained 7.9 ± 0.8%)) [%] | lower TA fibre CSA ([3]; vs sham) | reduction in TA muscle weight ([3]; vs sham)
C[C@@H]1C[C@H]2[C@@H]3CCC4=CC(=O)C=C[C@]4(C)[C@@]3(F)[C@@H](O)C[C@]2(C)[C@@]1(O)C(=O)CO [Dexamethasone, dexamethasone] | approximately 2 fold |  |  |  |  |  | 
C[C@H]1C(=O)O[C@@H]2CCN3CC=C(COC(=O)[C@](C)(O)[C@]1(C)O)[C@H]23 [MCT, monocrotaline] |  | no significant effects | ~ 20% | ~ 20% | 0.7 ± 0.6 | ~ 20% | ~ 10%
